# Tests used:
# Assay type in all cases: functional
# HL-60 [1] = experiment: Induction of mitochondrial membrane potential loss in human HL60 cells assessed as mean fluorescence intensity at 6 uM after 12 hrs by TMRE probe based flow cytometry (reference value: 553)
# HL-60 [2] = experiment: Cell cycle arrest in human HL60 cells assessed as accumulation at S phase at 6 uM after 48 hrs by propidium iodide staining based flow cytometry (reference value: 37.5%)
# HL-60 [3] = experiment: Induction of mitochondrial membrane potential loss in human HL60 cells assessed as mean fluorescence intensity at 9 uM after 12 hrs by TMRE probe based flow cytometry (reference value: 553)
# HL-60 [4] = experiment: Induction of apoptosis in human HL60 cells assessed as early apoptotic cells at 9 uM after 24 hrs by Annexin-V-FITC/propidium iodide staining based flow cytometry (reference value: 2.91%)
# Method in brief: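 5×10^5 HL-60 cells in 6-well plates, treated at 3, 6 or 9 µM for 24 or 48 h. Cells were stained with Annexin V-FITC/PI and read by flow cytometry. Early apoptotic cells were taken as Annexin+/PI− and late apoptotic or necrotic cells as Annexin+/PI+.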
# HL-60 [5] = experiment: Cell cycle arrest in human HL60 cells assessed as accumulation at S phase at 3 uM after 48 hrs by propidium iodide staining based flow cytometry (reference value: 37.5%)
# HL-60 [6] = experiment: Cell cycle arrest in human HL60 cells assessed as accumulation at G2/M phase at 9 uM after 24 hrs by propidium iodide staining based flow cytometry (reference value: 7.2%)
# HL-60 [7] = experiment: Induction of mitochondrial dysfunction in human HL60 cells assessed as reduction in ATP level at 3 uM after 24 hrs by luminescence assay relative to control; design: scale not given: the % may be the effect or the level left
# Method in brief: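 HL-60 cells were treated at 3, 6 or 9 µM for 12 or 24 h, then lysed in ice-cold buffer and spun at 12000g for 10 min at 4 °C. Supernatant ATP was measured by luciferase–luciferin luminescence and expressed relative to control, as mean ± SE.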
smiles,measurement,setting,value
CCC1=C(Cl)C(=O)c2cc(OC)c(OC)c(OC)c2C1=O,Flu intensity,HL-60 [1],262
same,Activity,HL-60 [2],47.91%
same,Flu intensity,HL-60 [3],209
same,Activity,HL-60 [4],17.61%
same,Activity,HL-60 [5],38.09%
same,Activity,HL-60 [6],12.24%
same,Activity,HL-60 [7],23%
